# Source: ChEMBL document CHEMBL5058577, “EUbOPEN Chemogenomics Library 2 (Multiplex)” (2022)
# Test system: Fibroblast
# Experiment: Multiplex assay against human fibroblast
# Format: toxicity, cell-based
# Procedure, shortened: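 On a CQ1 microscope at 37°C and 5% CO2, live cells were imaged after compound addition. They had been stained at seeding with Hoechst33342, BioTracker Green Microtubule Cytoskeleton Dye, MitoTracker Red and Annexin V Alexa Fluor 680. CellPathfinder machine-learning gating assigned cells to Hoechst high-intensity objects or normal cells, normal cells to healthy, pyknosed or fragmented nuclei, and pyknosed cells to mitotic or apoptotic. Tubulin, mitochondrial-mass and membrane-permeability phenotypes are per cents of healthy-nucleus cells.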
# [1] = 12 h, 1 µM, compound concentration 1 uM, replicate 1
# [2] = 12 h, 1 µM, compound concentration 1 uM, replicate 2
# [3] = 12 h, 10 µM, compound concentration 10 uM, replicate 1
# [4] = 12 h, 10 µM, compound concentration 10 uM, replicate 2
# [5] = 24 h, 1 µM, compound concentration 1 uM, replicate 1
# [6] = 24 h, 1 µM, compound concentration 1 uM, replicate 2
# [7] = 24 h, 10 µM, compound concentration 10 uM, replicate 1
# [8] = 24 h, 10 µM, compound concentration 10 uM, replicate 2
# [9] = 48 h, 1 µM, compound concentration 1 uM, replicate 1
# [10] = 48 h, 1 µM, compound concentration 1 uM, replicate 2
# [11] = 48 h, 10 µM, compound concentration 10 uM, replicate 1
# [12] = 48 h, 10 µM, compound concentration 10 uM, replicate 2
smiles,measurement,setting,value
CC(C)(C)c1ccc(S(=O)(=O)Nc2ccc(Cl)cc2C(=O)c2cc[n+]([O-])cc2)cc1 [VERCIRNON],Population Apoptotic (%),[1],63%
same,Population Fragmented Nuclei (%),[1],19%
same,Population Healthy Nuclei (%),[1],65%
same,Population Hoechst High Intensity Objects (%),[1],2%
same,Population Membrane Permeable-Phenotype (%),[1],1%
same,Population Mitochondria Different-Phenotype (%),[1],3%
same,Population Mitotic Cells (%),[1],36%
same,Population Normal (%),[1],97%
same,Population Pyknosed Nuclei (%),[1],15%
same,Population Tubulin-Different-Phenotype (%),[1],20%
same,Total Cell Count,[1],148
same,Population Apoptotic (%),[2],50%
same,Population Fragmented Nuclei (%),[2],27%
same,Population Healthy Nuclei (%),[2],46%
same,Population Hoechst High Intensity Objects (%),[2],7%
same,Population Membrane Permeable-Phenotype (%),[2],6%
same,Population Mitochondria Different-Phenotype (%),[2],1%
same,Population Mitotic Cells (%),[2],50%
same,Population Normal (%),[2],92%
same,Population Pyknosed Nuclei (%),[2],25%
same,Population Tubulin-Different-Phenotype (%),[2],41%
same,Total Cell Count,[2],152
same,Population Apoptotic (%),[3],59%
same,Population Fragmented Nuclei (%),[3],14%
same,Population Healthy Nuclei (%),[3],64%
same,Population Hoechst High Intensity Objects (%),[3],3%
same,Population Membrane Permeable-Phenotype (%),[3],3%
same,Population Mitochondria Different-Phenotype (%),[3],1%
same,Population Mitotic Cells (%),[3],40%
same,Population Normal (%),[3],96%
same,Population Pyknosed Nuclei (%),[3],21%
same,Population Tubulin-Different-Phenotype (%),[3],46%
same,Total Cell Count,[3],107
same,Population Apoptotic (%),[4],48%
same,Population Fragmented Nuclei (%),[4],30%
same,Population Healthy Nuclei (%),[4],44%
same,Population Hoechst High Intensity Objects (%),[4],5%
same,Population Membrane Permeable-Phenotype (%),[4],8%
same,Population Mitochondria Different-Phenotype (%),[4],10%
same,Population Mitotic Cells (%),[4],51%
same,Population Normal (%),[4],94%
same,Population Pyknosed Nuclei (%),[4],25%
same,Population Tubulin-Different-Phenotype (%),[4],66%
same,Total Cell Count,[4],114
same,Population Apoptotic (%),[5],55%
same,Population Fragmented Nuclei (%),[5],23%
same,Population Healthy Nuclei (%),[5],62%
same,Population Hoechst High Intensity Objects (%),[5],0%
same,Population Membrane Permeable-Phenotype (%),[5],4%
same,Population Mitochondria Different-Phenotype (%),[5],1%
same,Population Mitotic Cells (%),[5],45%
same,Population Normal (%),[5],99%
same,Population Pyknosed Nuclei (%),[5],14%
same,Population Tubulin-Different-Phenotype (%),[5],27%
same,Total Cell Count,[5],141
same,Population Apoptotic (%),[6],54%
same,Population Fragmented Nuclei (%),[6],25%
same,Population Healthy Nuclei (%),[6],57%
same,Population Hoechst High Intensity Objects (%),[6],7%
same,Population Membrane Permeable-Phenotype (%),[6],7%
same,Population Normal (%),[6],92%
same,Population Pyknosed Nuclei (%),[6],16%
same,Population Tubulin-Different-Phenotype (%),[6],40%
same,Total Cell Count,[6],142
same,Population Apoptotic (%),[7],66%
same,Population Fragmented Nuclei (%),[7],16%
same,Population Healthy Nuclei (%),[7],66%
same,Population Hoechst High Intensity Objects (%),[7],1%
same,Population Membrane Permeable-Phenotype (%),[7],4%
same,Population Mitochondria Different-Phenotype (%),[7],2%
same,Population Mitotic Cells (%),[7],33%
same,Population Normal (%),[7],98%
same,Population Pyknosed Nuclei (%),[7],16%
same,Population Tubulin-Different-Phenotype (%),[7],40%
same,Total Cell Count,[7],114
same,Population Apoptotic (%),[8],41%
same,Population Fragmented Nuclei (%),[8],32%
same,Population Healthy Nuclei (%),[8],42%
same,Population Hoechst High Intensity Objects (%),[8],0%
same,Population Membrane Permeable-Phenotype (%),[8],21%
same,Population Mitochondria Different-Phenotype (%),[8],9%
same,Population Mitotic Cells (%),[8],58%
same,Population Normal (%),[8],99%
same,Population Pyknosed Nuclei (%),[8],24%
same,Population Tubulin-Different-Phenotype (%),[8],82%
same,Total Cell Count,[8],120
same,Population Apoptotic (%),[9],61%
same,Population Fragmented Nuclei (%),[9],29%
same,Population Healthy Nuclei (%),[9],58%
same,Population Hoechst High Intensity Objects (%),[9],1%
same,Population Membrane Permeable-Phenotype (%),[9],1%
same,Population Mitochondria Different-Phenotype (%),[9],1%
same,Population Mitotic Cells (%),[9],38%
same,Population Normal (%),[9],98%
same,Population Pyknosed Nuclei (%),[9],12%
same,Population Tubulin-Different-Phenotype (%),[9],25%
same,Total Cell Count,[9],151
same,Population Apoptotic (%),[10],62%
same,Population Fragmented Nuclei (%),[10],32%
same,Population Healthy Nuclei (%),[10],55%
same,Population Hoechst High Intensity Objects (%),[10],6%
same,Population Membrane Permeable-Phenotype (%),[10],6%
same,Population Mitochondria Different-Phenotype (%),[10],9%
same,Population Mitotic Cells (%),[10],37%
same,Population Normal (%),[10],93%
same,Population Pyknosed Nuclei (%),[10],11%
same,Population Tubulin-Different-Phenotype (%),[10],37%
same,Total Cell Count,[10],145
same,Population Apoptotic (%),[11],62%
same,Population Fragmented Nuclei (%),[11],22%
same,Population Healthy Nuclei (%),[11],64%
same,Population Hoechst High Intensity Objects (%),[11],2%
same,Population Membrane Permeable-Phenotype (%),[11],1%
same,Population Mitochondria Different-Phenotype (%),[11],0%
same,Population Mitotic Cells (%),[11],37%
same,Population Normal (%),[11],97%
same,Population Pyknosed Nuclei (%),[11],13%
same,Population Tubulin-Different-Phenotype (%),[11],38%
same,Total Cell Count,[11],120
same,Population Apoptotic (%),[12],46%
same,Population Fragmented Nuclei (%),[12],42%
same,Population Healthy Nuclei (%),[12],46%
same,Population Hoechst High Intensity Objects (%),[12],4%
same,Population Membrane Permeable-Phenotype (%),[12],16%
same,Population Mitochondria Different-Phenotype (%),[12],12%
same,Population Mitotic Cells (%),[12],53%
same,Population Normal (%),[12],95%
same,Population Pyknosed Nuclei (%),[12],11%
same,Population Tubulin-Different-Phenotype (%),[12],72%
same,Total Cell Count,[12],122
